Like-named read-outs stand apart in the source and are kept apart here.
Test system: participants with advanced or metastatic solid tumors
Assay type: in vivo, human
Outline: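 Open-label, first-in-human 3 + 3 escalation in adults with recurrent, locally advanced or metastatic solid tumors lacking standard therapy. Test compound was given orally once daily from 25 up to 700 mg/day (modified Fibonacci steps) in 28-day cycles for 6 to 8 cycles, with no intrapatient escalation. The safety population was everyone dosed at least once. AEs were coded by MedDRA and graded by NCI CTCAE v4.03. DLT was assessed in cycle 1, and MTD was the highest dose with DLT in under one-third of a cohort.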

## CNC(=O)c1ccccc1Nc1nc(Nc2ccc3c(c2OC)CCC[C@H](N2CCN(CCO)CC2)C3)ncc1Cl [ESK-440]
350 mg/day (n = 4)
  AE: Decreased appetite: 2 (50) Number (%) of participants
  AE: Diarrhea: 1 (25) Number (%) of participants
  AE: Edema peripheral: 0 Number (%) of participants
  AE: Fatigue: 2 (50) Number (%) of participants
  AE: Nausea: 2 (50) Number (%) of participants
  AE: Pyrexia: 1 (25) Number (%) of participants
  AE: Vomiting: 1 (25) Number (%) of participants
  Any AE: 4 (100) Number (%) of participants
  Deaths: 0 Number (%) of participants
  Grade 3-5 AE: 2 (50) Number (%) of participants
  Other serious AEs: 1 (25) Number (%) of participants
  Treatment-related AE: 3 (75) Number (%) of participants
  Withdrawn from treatment due to AE: 1 (25) Number (%) of participants
500 mg/day (n = 6)
  AE: Cough: 1 (17) Number (%) of participants
  AE: Decreased appetite: 2 (33) Number (%) of participants
  AE: Diarrhea: 2 (33) Number (%) of participants
  AE: Edema peripheral: 0 Number (%) of participants
  AE: Fatigue: 2 (33) Number (%) of participants
  AE: Nausea: 5 (83) Number (%) of participants
  AE: Pyrexia: 2 (33) Number (%) of participants
  AE: Vomiting: 5 (83) Number (%) of participants
  Any AE: 6 (100) Number (%) of participants
  Deaths: 0 Number (%) of participants
  Grade 3-5 AE: 1 (17) Number (%) of participants
  Other serious AEs: 1 (17) Number (%) of participants
  Treatment-related AE: 5 (83) Number (%) of participants
  Withdrawn from treatment due to AE: 2 (33) Number (%) of participants
500 mg/day treatment group
  participants reporting a DLT: 1 participants
700 mg/day (n = 5)
  AE: Cough: 0 Number (%) of participants
  AE: Decreased appetite: 2 (40) Number (%) of participants
  AE: Diarrhea: 1 (20) Number (%) of participants
  AE: Edema peripheral: 1 (20) Number (%) of participants
  AE: Fatigue: 4 (80) Number (%) of participants
  AE: Nausea: 5 (100) Number (%) of participants
  AE: Pyrexia: 0 Number (%) of participants
  AE: Vomiting: 3 (60) Number (%) of participants
  Any AE: 5 (100) Number (%) of participants
  Deaths: 1 (20) Number (%) of participants
  Grade 3-5 AE: 4 (80) Number (%) of participants
  Other serious AEs: 0 Number (%) of participants
  Treatment-related AE: 5 (100) Number (%) of participants
  Withdrawn from treatment due to AE: 2 (40) Number (%) of participants
700 mg/day treatment group
  participants reporting a DLT: 2 participants
4 deaths during study
  deaths considered by investigators related to ESK-440: None
Overall (N = 32)
  AE cough: 16%
  AE decreased appetite: 28%
  AE diarrhea: 25%
  AE fatigue: 53%
  AE nausea: 53%
  AE peripheral edema: 16%
  AE pyrexia: 19%
  AE vomiting: 38%
  AE: Cough: 5 (16) Number (%) of participants
  AE: Decreased appetite: 9 (28) Number (%) of participants
  AE: Diarrhea: 8 (25) Number (%) of participants
  AE: Edema peripheral: 5 (16) Number (%) of participants
  AE: Fatigue: 17 (53) Number (%) of participants
  AE: Nausea: 17 (53) Number (%) of participants
  AE: Pyrexia: 6 (19) Number (%) of participants
  AE: Vomiting: 12 (38) Number (%) of participants
  Any AE: 31 (97) Number (%) of participants
  Deaths: 4 (13) Number (%) of participants
  Grade 3-5 AE: 15 (47) Number (%) of participants
  Other serious AEs: 9 (28) Number (%) of participants
  Withdrawn from treatment due to AE: 7 (22) Number (%) of participants
  at least 1 AE: 97%
  deaths reported during the study: 4
  grade 3+ AEs: 47%
  withdrew from treatment due to AEs: 22%
All 3 cases, considered related to ESK-440
  nature of the DLT: grade 3 nausea
All dose groups
  participants reporting a DLT: Three
During the study
  changes in vital signs, ECG findings, physical exam findings, pulmonary function tests: no clinically significant changes
From baseline
  decline in ECOG performance status: 13 participants
In vivo
  QTcF value meeting protocol-defined DLT criterion (>500 msec): No patient
  no change from baseline in ECOG performance status: Nineteen
Of SAEs in nine participants, nausea
  SAEs considered related to ESK-440: 1
oral, 28-day cycle, DLT in cycle 1
  maximum tolerated dose (MTD): 500 mg/day
